Laboratory results from PubChem BioAssay AID651775 (Broad Institute, 2012).

test system: SK-MEL-5 TRPM1 promoter luciferase, 24 h; experiment: activators of MITF-driven TRPM1 promoter, dose response, cell-based, SK-MEL-5, luciferase, dry powder (AID 651775)
How it was run: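 Assay system: TRPM1 promoter-luciferase reporter stably expressed in SK-MEL-5 melanoma cells; Medium: DMEM without phenol red, 10% heat-inactivated FBS; Schedule: compound added day after seeding, 24 h exposure at 37 °C; Detection: SteadyGlo luminescence, read after 5 min at room temperature.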

SMILES	AC40 [µM]
CCCN(CCC)c1ncnc2c1cnn2-c1ccc(OC)cc1	0.039
O=C(Nc1cccc(F)c1)NC1CCCCCCC1	0.984
C=CCNc1nc(-c2ccc(Cl)cc2)cs1	0.219
COc1ccc(NC(=O)c2ccc3[nH]c(C)c(C)c3c2)cc1	1.93
Cc1ccc(NC(=O)c2ccc3ccccc3n2)cc1S(=O)(=O)N(C)C	0.462
COc1cccc(NC(=O)C(=O)NCCC2CCCCN2S(=O)(=O)c2cccs2)c1 (stereo not drawn)	2.07
COc1ccc(C(=O)NCCn2ccc3ccccc32)cc1	0.531
Cc1cc2ncc(-c3ccc(Cl)cc3)c(N)n2n1	1.77
Cc1ccc(C(=O)Nc2cccc(O)c2)cc1S(=O)(=O)N1CCCCCC1	1.01
O=C(NCCc1cccs1)c1ccc(Cl)c(Cl)c1	0.615
c1ccc2c(Nc3nnc(-c4ccncc4)s3)cccc2c1	1.13
Fc1ccccc1COc1ccc(C(=S)N2CCCC2)cc1	1.32
CC(=O)Nc1nnc(COc2ccc(Cl)cc2)s1	0.589
O=C(Oc1ccc2ccccc2c1Cl)N1CCCCCC1	0.113
C/C(=N\OCc1ccc(C#N)cc1)c1ccc(S(=O)(=O)N(C)C)cc1	7.8
c1ccc(CSc2ccc(-c3ccc4c(c3)OCO4)nn2)cc1	0.974
Cc1nn2c(-c3ccccc3)ccnc2c1-c1ccccc1	0.824
CCN(CC)c1ccc(Nc2nc(-c3cccnc3)cs2)cc1	0.515
CC(C)(C)C(=O)N1CCN(c2nc3ccccc3s2)CC1	0.912
COC(=O)C(C)N1C(=O)S/C(=C/c2cc(C)n(C(C)C)c2C)C1=O (stereo not drawn)	0.541
COc1cc(/C=N/O)ccc1OCc1ccccc1Cl	0.18
CSc1nc2ccc(NC(=O)c3cccs3)cc2s1	0.465
c1ccc(-c2ccc(-c3cnc4n3CCCCC4)cc2)cc1	2.29
